Assay results reported in ChEMBL document CHEMBL1153096, “Properly substituted 1,4-dioxane nucleus favours the selective M3 muscarinic receptor activation” (Bioorg Med Chem, 2009).
Calls of active or inactive are those of the source. The rule behind the calls is not given here.

Experiments:
[1] = target: T1, Muscarinic acetylcholine receptor M4 (Homo sapiens, UniProt P08173); assay: Displacement of [3H]NMS from human muscarinic M4 receptor expressed in CHO cells by microplate scintillation counting; assay type: cell-based
T1 sequence (P08173 whole entry): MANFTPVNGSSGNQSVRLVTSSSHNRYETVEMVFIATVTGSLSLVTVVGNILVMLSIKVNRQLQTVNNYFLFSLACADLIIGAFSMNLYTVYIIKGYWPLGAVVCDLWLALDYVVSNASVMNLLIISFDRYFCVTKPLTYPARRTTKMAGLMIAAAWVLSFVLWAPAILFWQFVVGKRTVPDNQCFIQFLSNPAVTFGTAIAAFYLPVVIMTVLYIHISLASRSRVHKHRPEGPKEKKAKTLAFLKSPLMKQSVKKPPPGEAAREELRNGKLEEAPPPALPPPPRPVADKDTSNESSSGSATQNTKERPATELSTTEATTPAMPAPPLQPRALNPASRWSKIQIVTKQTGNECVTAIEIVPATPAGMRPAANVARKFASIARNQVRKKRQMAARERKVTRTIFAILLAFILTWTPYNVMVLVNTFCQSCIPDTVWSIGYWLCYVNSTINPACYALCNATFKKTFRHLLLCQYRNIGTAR

[2] = target: T2, Muscarinic acetylcholine receptor M1 (Homo sapiens, UniProt P11229); assay: Displacement of [3H]NMS from human muscarinic M1 receptor expressed in CHO cells by microplate scintillation counting; assay type: cell-based
T2 sequence (P11229 whole entry): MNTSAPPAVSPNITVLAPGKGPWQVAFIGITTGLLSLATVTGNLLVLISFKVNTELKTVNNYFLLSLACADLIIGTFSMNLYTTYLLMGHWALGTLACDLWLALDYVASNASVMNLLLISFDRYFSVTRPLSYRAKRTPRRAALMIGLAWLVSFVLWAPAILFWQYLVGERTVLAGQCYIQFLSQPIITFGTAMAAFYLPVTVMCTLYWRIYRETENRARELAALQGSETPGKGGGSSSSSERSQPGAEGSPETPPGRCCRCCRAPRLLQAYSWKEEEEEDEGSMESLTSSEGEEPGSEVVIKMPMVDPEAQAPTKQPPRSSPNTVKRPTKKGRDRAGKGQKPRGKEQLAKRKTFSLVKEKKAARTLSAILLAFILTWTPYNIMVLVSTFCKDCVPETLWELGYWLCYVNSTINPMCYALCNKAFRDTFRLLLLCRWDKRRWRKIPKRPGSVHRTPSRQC

[3] = target: Muscarinic acetylcholine receptor M3 (Cavia porcellus) (UniProt Q8VH26); assay: Intrinsic activity at muscarinic M3 receptor in guinea pig ileum assessed as inhibition of electrically-stimulated muscle contraction relative to bathanecol; assay type: tissue-based
Chain of Muscarinic acetylcholine receptor M3 (Cavia porcellus) (Q8VH26 1-587): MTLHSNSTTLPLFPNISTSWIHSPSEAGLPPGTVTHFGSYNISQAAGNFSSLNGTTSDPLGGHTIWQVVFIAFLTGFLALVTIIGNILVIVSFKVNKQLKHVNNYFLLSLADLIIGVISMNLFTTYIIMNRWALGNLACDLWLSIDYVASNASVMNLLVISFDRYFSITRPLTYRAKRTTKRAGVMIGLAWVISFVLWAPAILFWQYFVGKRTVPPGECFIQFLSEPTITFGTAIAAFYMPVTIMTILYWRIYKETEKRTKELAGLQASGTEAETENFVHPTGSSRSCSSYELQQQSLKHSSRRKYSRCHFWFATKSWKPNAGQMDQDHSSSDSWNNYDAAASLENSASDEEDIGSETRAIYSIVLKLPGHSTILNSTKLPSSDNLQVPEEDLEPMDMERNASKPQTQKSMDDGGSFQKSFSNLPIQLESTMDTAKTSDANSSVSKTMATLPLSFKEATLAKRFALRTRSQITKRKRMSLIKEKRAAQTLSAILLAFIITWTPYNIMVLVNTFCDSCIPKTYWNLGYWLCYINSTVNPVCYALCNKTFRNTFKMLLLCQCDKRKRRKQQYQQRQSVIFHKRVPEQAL
How it was run: (§1)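 Male guinea pig (250-350 g, fasted 24 h) ileal segments 2-3 cm, 1.0 g tension, 37 °C, Krebs-Henseleit with carbogen; 45 min equilibration, isometric contractions. Cumulative agonist concentration-response curves; pD2 by linear regression; intrinsic activity relative to bethanechol maximum; means ± SEM of four to six experiments.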

Oryctolagus cuniculus [4] = species: Oryctolagus cuniculus; assay: (§2) Agonist activity at muscarinic M1 receptor in New Zealand White rabbit vas deferens assessed as inhibition of electrically-stimulated muscle contraction; assay type: functional
How it was run: (§3)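 Prostatic portion of male-free-listed New Zealand white rabbit (3.0-3.5 kg, fasted 24 h) vas deferens in modified Krebs, 31 °C, 95% O2-5% CO2; 45 min stabilisation, field stimulation 2 Hz, 5 ms, 5 V; isometric recording. Cumulative concentration-response curves; pD2 by linear regression; intrinsic activity as fraction of McN-A-343 maximum; means ± SEM of four to six experiments.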

[5] = target: Muscarinic acetylcholine receptor M3 (Homo sapiens, UniProt P20309); assay: Displacement of [3H]NMS from human muscarinic M3 receptor expressed in CHO cells by microplate scintillation counting; assay type: cell-based
Chain of Muscarinic acetylcholine receptor M3 (P20309 whole entry): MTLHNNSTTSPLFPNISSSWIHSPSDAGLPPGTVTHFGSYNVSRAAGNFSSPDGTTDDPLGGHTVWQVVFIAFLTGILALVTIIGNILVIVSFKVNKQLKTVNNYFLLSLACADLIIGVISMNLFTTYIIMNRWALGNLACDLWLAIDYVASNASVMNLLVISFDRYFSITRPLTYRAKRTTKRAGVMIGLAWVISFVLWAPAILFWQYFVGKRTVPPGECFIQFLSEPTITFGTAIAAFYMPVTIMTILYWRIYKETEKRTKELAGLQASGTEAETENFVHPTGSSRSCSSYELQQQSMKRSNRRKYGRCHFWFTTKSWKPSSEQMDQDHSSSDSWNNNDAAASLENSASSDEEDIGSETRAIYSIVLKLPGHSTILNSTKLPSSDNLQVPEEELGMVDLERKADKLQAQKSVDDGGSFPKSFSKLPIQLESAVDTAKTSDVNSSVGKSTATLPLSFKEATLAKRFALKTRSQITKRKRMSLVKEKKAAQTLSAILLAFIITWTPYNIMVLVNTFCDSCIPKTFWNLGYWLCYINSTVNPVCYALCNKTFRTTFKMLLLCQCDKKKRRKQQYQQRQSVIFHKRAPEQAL

[6] = Agonist activity at muscarinic M4 receptor in guinea pig lung assessed as inhibition of electrically-stimulated muscle contraction; assay type: functional, Cavia porcellus
Cavia porcellus [7] = species: Cavia porcellus; assay: Intrinsic activity at muscarinic M4 receptor in guinea pig lung assessed as inhibition of electrically-stimulated muscle contraction relative to bathanecol
How it was run: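 Male guinea pig peripheral lung strips (15 × 2 × 2 mm) from lower lobe, 0.3 g resting tension, 37 °C, Krebs-Henseleit with carbogen; 45 min equilibration, isometric contractions. Cumulative agonist concentration-response curves; pD2 by linear regression; intrinsic activity relative to bethanechol maximum; means ± SEM of four to six experiments.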

Cavia porcellus [8] = species: Cavia porcellus; assay: Intrinsic activity at muscarinic M2 receptor in guinea pig atrium assessed as inhibition of electrically-stimulated muscle contraction relative to bathanecol; assay type: tissue-based; conditions: Cardiac atrium
[9] = target: T3, Muscarinic acetylcholine receptor M5 (Homo sapiens, UniProt P08912); assay: Displacement of [3H]NMS from human muscarinic M5 receptor expressed in CHO cells by microplate scintillation counting; assay type: cell-based
T3 sequence (P08912 whole entry): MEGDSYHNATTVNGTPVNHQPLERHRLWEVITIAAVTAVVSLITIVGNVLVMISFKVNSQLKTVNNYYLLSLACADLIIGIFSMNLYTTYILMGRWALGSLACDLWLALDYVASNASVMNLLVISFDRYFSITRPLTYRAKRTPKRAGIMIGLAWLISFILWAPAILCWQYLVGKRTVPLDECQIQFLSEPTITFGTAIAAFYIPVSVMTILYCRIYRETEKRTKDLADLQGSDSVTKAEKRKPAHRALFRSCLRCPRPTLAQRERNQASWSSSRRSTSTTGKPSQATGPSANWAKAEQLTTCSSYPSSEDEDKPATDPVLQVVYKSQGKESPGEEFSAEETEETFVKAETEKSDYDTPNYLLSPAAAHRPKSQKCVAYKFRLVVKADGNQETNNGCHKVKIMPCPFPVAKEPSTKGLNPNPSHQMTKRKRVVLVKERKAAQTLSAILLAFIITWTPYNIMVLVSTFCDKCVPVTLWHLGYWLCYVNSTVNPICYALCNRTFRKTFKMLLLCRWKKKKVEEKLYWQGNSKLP

Oryctolagus cuniculus [10] = species: Oryctolagus cuniculus; conditions: New Zealand White, Vas deferens
[11] = target: T4, Muscarinic acetylcholine receptor M2 (Homo sapiens, UniProt P08172); assay: Displacement of [3H]NMS from human muscarinic M2 receptor expressed in CHO cells by microplate scintillation counting; assay type: cell-based
T4 sequence (P08172 whole entry): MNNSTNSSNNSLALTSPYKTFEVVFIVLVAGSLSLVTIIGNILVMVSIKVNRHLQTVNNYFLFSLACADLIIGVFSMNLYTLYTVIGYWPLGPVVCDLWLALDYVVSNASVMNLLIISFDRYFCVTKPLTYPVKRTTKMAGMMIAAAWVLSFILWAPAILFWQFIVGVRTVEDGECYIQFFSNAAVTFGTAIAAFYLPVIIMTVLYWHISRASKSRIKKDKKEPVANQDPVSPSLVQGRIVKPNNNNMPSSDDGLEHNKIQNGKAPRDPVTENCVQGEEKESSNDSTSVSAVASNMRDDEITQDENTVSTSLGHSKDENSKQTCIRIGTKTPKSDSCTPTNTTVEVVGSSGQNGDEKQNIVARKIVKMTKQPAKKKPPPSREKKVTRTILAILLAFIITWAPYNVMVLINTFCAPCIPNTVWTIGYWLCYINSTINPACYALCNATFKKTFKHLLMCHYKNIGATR

[12] = as §2; assay type: functional, Oryctolagus cuniculus; how it was run: as §3
Oryctolagus cuniculus [13] = species: Oryctolagus cuniculus; assay: Intrinsic activity at muscarinic M1 receptor in New Zealand White rabbit vas deferens assessed as inhibition of electrically-stimulated muscle contraction relative to McN-A-343; assay type: tissue-based; how it was run: as §3
[14] = target: Muscarinic acetylcholine receptor M3 (Cavia porcellus) (UniProt Q8VH26); assay: Agonist activity at muscarinic M3 receptor in guinea pig ileum assessed as inhibition of electrically-stimulated muscle contraction; assay type: functional, tissue-based; how it was run: as §1
Oryctolagus cuniculus [15] = species: Oryctolagus cuniculus; assay: Antagonist activity at muscarinic M1 receptor in New Zealand White rabbit vas deferens assessed as effect on muscle contraction up to 30 uM; assay type: functional, tissue-based
[16] = Agonist activity at muscarinic M2 receptor in guinea pig atrium assessed as inhibition of electrically-stimulated muscle contraction; assay type: functional, Cavia porcellus, Cardiac atrium
Cavia porcellus [17] = species: Cavia porcellus; assay: Antagonist activity at muscarinic M4 receptor in guinea pig lung assessed as effect on muscle contraction up to 10 uM; assay type: functional
Cavia porcellus [18] = species: Cavia porcellus; assay: Selectivity ratio of pD2 for guinea pig muscarinic M4 receptor to pD2 for guinea pig muscarinic M3 receptor
Cavia porcellus [19] = species: Cavia porcellus; assay: Selectivity ratio of pD2 for guinea pig muscarinic M3 receptor to pD2 for guinea pig muscarinic M2 receptor

| SMILES | Ki [1] [µM] | Ki [2] [µM] | Intrinsic activity [3] | pD2 (Oryctolagus cuniculus [4]) | Ki [5] [µM] | pD2 [6] | Intrinsic activity (Cavia porcellus [7]) | Intrinsic activity (Cavia porcellus [8]) | Ki [9] [µM] | pKb (Oryctolagus cuniculus [10]) | Ki [11] [µM] | pD2 [12] | Intrinsic activity (Oryctolagus cuniculus [13]) | pD2 [14] | pKb (Oryctolagus cuniculus [15]) | pD2 [16] | pKb (Cavia porcellus [17]) | Selectivity ratio (Cavia porcellus [18]) | Selectivity ratio (Cavia porcellus [19]) |
| --- | --- | --- | --- | --- | --- | --- | --- | --- | --- | --- | --- | --- | --- | --- | --- | --- | --- | --- | --- |
| C[C@H]1CO[C@H](C[N+](C)(C)C)CO1.[I-] (relative stereo) | > 100 | > 100 | 1 | inactive | 44.7 | 5.08 | 0.57 | 0.95 | 63.1 | inactive | 17.4 | – | – | – | – | – | – | – | – |
| C[N+](C)(C)CC#CCOC(=O)Nc1cccc(Cl)c1.[Cl-] | – | – | – | – | – | – | – | – | – | – | – | 6.4 | – | – | – | – | – | – | – |
| C[C@@H]1COC[C@@H](C[N+](C)(C)C)O1.[I-] | 87.1 | – | – | – | – | – | 1 | 1 | 67.6 | – | 4.9 | 5.08 | 1 | 6.02 | – | – | – | – | – |
| CC1(C)OC[C@@H](C[N+](C)(C)C)OC1(C)C.[I-] | 53.7 | > 100 | 0.93 | inactive | 40.7 | – | – | 0.71 | 66.1 | – | 46.8 | – | – | 5.09 | inactive | 5.12 | inactive | – | – |
| C[C@H]1OC[C@@H](C[N+](C)(C)C)O[C@@H]1C.[I-] (relative stereo) | > 100 | > 100 | 1.18 | – | > 100 | 4.59 | 0.65 | 0.89 | > 100 | – | 16.6 | – | – | 6.7 | – | 5.01 | – | 141 | 49 |
| C[C@@H]1OC[C@@H](C[N+](C)(C)C)OC1(C)C.[I-] (relative stereo) | 30.2 | 38 | 0.66 | – | 10.5 | – | – | 0.46 | 16.6 | – | 33.9 | – | – | 5.7 | – | 4.99 | inactive | – | – |
| C[C@@H]1O[C@H](C[N+](C)(C)C)CO[C@@H]1C.[I-] (relative stereo) | > 100 | > 100 | 1 | – | > 100 | 5 | 0.5 | 0.91 | 97.7 | – | 20 | – | – | 5.27 | – | 5.18 | – | – | – |
| C[C@@H]1OC[C@@H](C[N+](C)(C)C)O[C@@H]1C.[I-] (relative stereo) | > 100 | > 100 | 0.85 | inactive | > 100 | – | – | 0.27 | > 100 | – | 89.1 | – | – | 4.91 | inactive | 5.04 | inactive | – | – |
| C[C@H]1COC[C@@H](C[N+](C)(C)C)O1.[I-] (relative stereo) | 11.5 | – | – | – | – | – | – | 1 | 7.76 | – | 1.58 | 5.65 | 1 | 7.34 | – | – | – | – | – |
| CC(C[N+](C)(C)C)OC(N)=O.[Cl-] (stereo not drawn) [BETHANECHOL CHLORIDE] | – | – | – | – | – | 5.01 | – | – | – | – | – | – | – | 6.16 | – | 5.88 | – | – | – |
| C[C@@H]1CO[C@H](C[N+](C)(C)C)CO1.[I-] (relative stereo) | 93.3 | > 100 | 1 | inactive | 66.1 | – | 0.55 | 1 | 93.3 | inactive | 11.2 | – | – | – | – | – | – | – | – |
